Laboratory results published in ChEMBL document CHEMBL3112519, “Degrasyn-like symmetrical compounds: possible therapeutic agents for multiple myeloma (MM-I)” (Bioorg Med Chem, 2014).
pIC50: −log10 of the molar value. Active and inactive are the calls of the source. The rule behind the calls is not given here.

Key:
[1] = Cytotoxicity against human MM1S cells after 72 hrs by MTT assay; format: functional, cell-based; details: MM1.S
In short: (§1)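 Cells were grown in RPMI 1640 with 10% heat-inactivated FBS and 2 mM glutamine. Non-adherent cells were seeded at 20,000 per well and adherent cells at 5,000. Compounds were serially diluted in medium from a final top concentration of 10 μM (DMSO ≤0.1%), with vehicle controls, and incubated at 37 °C for 72 h. MTT was added for 2 h, then SDS/DMF lysis (pH 4.7) for 6 h, and OD570 was read. IC50 was taken from the concentration range.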

[2] = system: A-375; assay: Cytotoxicity against human A375 cells after 72 hrs by MTT assay; format: functional, cell-based; details: A-375, 72 h; in short: as §1
[3] = Cytotoxicity against human MM1S cells at 10 uM after 72 hrs by MTT assay; format: functional; details: MM1.S
In short: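 MM1.S cells were grown in RPMI 1640 with 10% heat-inactivated FBS and 2 mM glutamine and plated at 20,000 cells per well. They were exposed to a single 10 μM final concentration (DMSO ≤0.1%) or vehicle for 72 h at 37 °C. MTT was added for 2 h, followed by SDS/DMF lysis for 6 h and OD570 reading. Percent growth inhibition was calculated against vehicle.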

[4] = system: K562; assay: Cytotoxicity against human K562 cells after 72 hrs by MTT assay; format: functional, cell-based; details: K562, 72 h; in short: as §1
[5] = Cytotoxicity against human Mino cells after 72 hrs by MTT assay; format: functional, cell-based; in short: as §1
[6] = target: T1, Ubiquitin carboxyl-terminal hydrolase 9X (Homo sapiens, UniProt Q93008); assay: Inhibition of human recombinant N-terminal His6-Smt3-fusion-tagged Usp9x catalytic domain expressed in Escherichia coli using Ub-AMC as substrate incubated for 30 mins prior to substrate addition by fluorescence assay
T1 sequence (Q93008 whole entry, the tested form may be a part): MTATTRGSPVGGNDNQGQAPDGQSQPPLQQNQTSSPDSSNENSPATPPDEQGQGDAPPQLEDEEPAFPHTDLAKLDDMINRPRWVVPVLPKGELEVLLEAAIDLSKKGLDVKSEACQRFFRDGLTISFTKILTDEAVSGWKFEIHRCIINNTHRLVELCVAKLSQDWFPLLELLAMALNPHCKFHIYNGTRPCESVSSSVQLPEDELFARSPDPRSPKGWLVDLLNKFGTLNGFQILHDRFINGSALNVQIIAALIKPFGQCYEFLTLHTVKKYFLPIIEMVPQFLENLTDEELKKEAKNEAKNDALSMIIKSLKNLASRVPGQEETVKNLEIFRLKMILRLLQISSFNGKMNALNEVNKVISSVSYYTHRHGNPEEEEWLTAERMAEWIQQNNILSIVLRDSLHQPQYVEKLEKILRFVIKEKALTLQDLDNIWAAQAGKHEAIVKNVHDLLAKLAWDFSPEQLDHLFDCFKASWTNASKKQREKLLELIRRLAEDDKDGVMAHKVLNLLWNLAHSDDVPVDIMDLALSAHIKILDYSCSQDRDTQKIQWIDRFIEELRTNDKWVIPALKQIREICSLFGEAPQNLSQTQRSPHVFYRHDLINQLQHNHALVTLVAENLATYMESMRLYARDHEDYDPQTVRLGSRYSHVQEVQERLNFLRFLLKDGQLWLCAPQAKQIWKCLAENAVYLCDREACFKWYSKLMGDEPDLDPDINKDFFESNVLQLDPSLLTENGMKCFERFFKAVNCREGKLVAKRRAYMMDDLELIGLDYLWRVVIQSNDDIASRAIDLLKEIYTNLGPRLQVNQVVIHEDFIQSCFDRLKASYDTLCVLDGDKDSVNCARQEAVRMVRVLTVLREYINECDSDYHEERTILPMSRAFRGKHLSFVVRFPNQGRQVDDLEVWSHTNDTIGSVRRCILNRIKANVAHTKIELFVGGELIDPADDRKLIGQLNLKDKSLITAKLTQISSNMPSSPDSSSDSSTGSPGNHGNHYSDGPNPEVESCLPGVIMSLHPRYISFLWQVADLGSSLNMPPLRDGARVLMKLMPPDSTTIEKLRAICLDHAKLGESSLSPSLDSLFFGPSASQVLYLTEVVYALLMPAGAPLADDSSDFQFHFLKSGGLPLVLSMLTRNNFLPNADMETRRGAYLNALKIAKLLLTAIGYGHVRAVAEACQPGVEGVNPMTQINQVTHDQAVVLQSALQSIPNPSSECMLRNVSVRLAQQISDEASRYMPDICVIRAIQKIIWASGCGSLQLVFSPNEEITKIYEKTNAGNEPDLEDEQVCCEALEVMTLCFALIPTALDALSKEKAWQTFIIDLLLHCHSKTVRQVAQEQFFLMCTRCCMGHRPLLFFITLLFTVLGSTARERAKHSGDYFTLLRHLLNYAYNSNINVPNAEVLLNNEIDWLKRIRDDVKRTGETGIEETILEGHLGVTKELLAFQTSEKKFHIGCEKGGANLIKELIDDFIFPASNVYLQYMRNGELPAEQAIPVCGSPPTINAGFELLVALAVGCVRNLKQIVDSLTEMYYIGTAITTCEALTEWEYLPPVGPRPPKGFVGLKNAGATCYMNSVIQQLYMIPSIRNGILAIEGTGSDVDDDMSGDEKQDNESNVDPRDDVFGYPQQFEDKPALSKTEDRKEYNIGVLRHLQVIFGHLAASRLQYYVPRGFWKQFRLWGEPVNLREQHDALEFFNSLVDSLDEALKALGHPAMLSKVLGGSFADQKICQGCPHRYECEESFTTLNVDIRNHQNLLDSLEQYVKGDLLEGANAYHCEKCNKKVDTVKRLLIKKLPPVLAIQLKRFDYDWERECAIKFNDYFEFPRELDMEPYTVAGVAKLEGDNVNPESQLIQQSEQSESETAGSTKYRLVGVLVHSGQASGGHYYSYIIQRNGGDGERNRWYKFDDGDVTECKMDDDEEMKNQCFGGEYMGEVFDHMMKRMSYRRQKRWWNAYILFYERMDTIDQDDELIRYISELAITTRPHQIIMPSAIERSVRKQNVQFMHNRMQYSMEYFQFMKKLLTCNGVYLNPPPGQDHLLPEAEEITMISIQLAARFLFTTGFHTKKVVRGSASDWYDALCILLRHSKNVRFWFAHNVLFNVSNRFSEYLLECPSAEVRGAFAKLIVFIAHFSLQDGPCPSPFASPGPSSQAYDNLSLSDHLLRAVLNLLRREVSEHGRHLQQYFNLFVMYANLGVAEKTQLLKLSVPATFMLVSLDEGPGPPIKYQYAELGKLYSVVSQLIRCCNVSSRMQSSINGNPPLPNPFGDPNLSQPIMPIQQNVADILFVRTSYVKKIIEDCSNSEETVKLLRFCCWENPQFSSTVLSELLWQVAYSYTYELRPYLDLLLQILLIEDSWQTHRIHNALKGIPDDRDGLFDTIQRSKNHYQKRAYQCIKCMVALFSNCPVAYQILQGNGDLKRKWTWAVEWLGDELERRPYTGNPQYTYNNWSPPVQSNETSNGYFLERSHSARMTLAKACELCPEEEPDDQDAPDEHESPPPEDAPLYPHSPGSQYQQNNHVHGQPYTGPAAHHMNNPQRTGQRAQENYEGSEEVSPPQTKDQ

[7] = target: T1, Ubiquitin carboxyl-terminal hydrolase 9X; assay: Inhibition of Usp9x in human Z138 cells using HA-Ub vinyl-sulfone as substrate at 1.25 to 5 uM after 4 hrs by immunoblotting analysis; format: cell-based
[8] = species: Homo sapiens; assay: Inhibition of human Bcr-Abl kinase at 10000 nM
[9] = target: Mast/stem cell growth factor receptor Kit (Homo sapiens) (UniProt P10721); assay: Inhibition of human c-kit kinase at 10000 nM
Chain of Mast/stem cell growth factor receptor Kit (Homo sapiens) (P10721 whole entry): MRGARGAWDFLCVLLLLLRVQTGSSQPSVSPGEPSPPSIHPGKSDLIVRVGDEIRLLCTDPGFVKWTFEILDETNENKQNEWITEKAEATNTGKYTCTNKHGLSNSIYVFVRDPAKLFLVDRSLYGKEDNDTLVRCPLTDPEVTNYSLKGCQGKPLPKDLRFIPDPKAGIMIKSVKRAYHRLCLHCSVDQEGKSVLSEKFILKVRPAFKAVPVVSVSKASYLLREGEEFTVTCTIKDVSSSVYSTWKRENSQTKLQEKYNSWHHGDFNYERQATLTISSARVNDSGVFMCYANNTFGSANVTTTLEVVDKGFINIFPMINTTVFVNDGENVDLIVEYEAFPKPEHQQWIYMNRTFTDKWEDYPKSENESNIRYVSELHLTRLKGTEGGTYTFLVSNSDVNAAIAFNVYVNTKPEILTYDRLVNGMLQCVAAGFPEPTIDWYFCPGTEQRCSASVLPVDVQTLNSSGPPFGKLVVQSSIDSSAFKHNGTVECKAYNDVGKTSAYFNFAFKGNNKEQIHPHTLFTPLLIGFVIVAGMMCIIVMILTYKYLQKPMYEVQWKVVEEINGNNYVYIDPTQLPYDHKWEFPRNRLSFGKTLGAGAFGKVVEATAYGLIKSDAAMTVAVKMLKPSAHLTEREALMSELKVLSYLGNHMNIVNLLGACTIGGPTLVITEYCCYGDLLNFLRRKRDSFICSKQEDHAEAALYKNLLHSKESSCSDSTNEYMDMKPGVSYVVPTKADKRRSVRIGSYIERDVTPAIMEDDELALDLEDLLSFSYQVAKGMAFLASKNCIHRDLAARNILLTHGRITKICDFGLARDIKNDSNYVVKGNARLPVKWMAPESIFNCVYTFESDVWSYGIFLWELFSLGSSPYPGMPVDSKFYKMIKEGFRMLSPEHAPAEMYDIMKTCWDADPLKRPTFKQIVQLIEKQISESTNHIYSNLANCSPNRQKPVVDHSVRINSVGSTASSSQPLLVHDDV

[10] = target: Tyrosine-protein kinase JAK2 (Homo sapiens) (UniProt O60674); assay: Inhibition of human JAK2 kinase at 10000 nM
Chain of Tyrosine-protein kinase JAK2 (Homo sapiens) (O60674 whole entry): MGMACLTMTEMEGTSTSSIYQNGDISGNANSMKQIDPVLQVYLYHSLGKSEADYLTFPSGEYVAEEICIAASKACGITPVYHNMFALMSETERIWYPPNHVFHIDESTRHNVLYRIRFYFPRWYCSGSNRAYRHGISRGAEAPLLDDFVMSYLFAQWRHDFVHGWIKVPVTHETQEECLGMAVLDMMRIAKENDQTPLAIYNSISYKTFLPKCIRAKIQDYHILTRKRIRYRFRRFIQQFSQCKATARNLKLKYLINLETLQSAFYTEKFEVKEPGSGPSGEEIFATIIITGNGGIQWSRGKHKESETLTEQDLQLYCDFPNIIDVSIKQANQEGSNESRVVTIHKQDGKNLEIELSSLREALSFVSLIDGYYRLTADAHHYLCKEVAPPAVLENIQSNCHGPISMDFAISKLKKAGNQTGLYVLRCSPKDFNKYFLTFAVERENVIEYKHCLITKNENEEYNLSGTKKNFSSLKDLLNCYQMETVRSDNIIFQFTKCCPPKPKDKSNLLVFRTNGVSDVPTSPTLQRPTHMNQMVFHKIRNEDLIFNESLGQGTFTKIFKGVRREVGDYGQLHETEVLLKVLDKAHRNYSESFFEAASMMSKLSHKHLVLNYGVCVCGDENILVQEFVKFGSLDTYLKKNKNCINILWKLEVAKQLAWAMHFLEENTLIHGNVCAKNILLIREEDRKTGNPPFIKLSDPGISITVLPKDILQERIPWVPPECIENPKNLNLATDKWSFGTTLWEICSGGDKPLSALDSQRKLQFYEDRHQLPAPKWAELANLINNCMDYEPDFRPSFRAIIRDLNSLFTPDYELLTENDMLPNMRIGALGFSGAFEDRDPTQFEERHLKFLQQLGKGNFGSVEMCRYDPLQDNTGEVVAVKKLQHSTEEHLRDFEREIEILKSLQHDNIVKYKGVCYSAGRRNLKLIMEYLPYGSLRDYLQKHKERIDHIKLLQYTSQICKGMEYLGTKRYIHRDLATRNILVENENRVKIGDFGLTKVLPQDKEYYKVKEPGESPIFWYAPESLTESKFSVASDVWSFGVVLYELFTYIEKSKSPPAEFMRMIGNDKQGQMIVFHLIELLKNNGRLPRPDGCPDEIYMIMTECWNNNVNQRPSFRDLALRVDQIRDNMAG

| SMILES | pIC50 [1] | other results |
| --- | --- | --- |
| CC[C@H](NC(=O)/C(C#N)=C/c1cccc(/C=C(\C#N)C(=O)N[C@@H](CC)c2ccccc2)c1)c1ccccc1 | 6.10 |  |
| N#C/C(=C/c1ccc2[nH]ccc2c1)C(=O)NCc1cccc(CNC(=O)/C(C#N)=C\c2ccc3[nH]ccc3c2)c1 | < 5.30 |  |
| CCC[C@H](NC(=O)/C(C#N)=C/c1cccc(/C=C(\C#N)C(=O)N[C@@H](CCC)c2ccccc2)n1)c1ccccc1 | 5.92 |  |
| N#C/C(=C\c1cccc(/C=C(\C#N)C(=O)N[C@@H](CO)c2ccccc2)c1)C(=O)N[C@@H](CO)c1ccccc1 | < 5.70 |  |
| C[C@H](NC(=O)/C(C#N)=C/c1ccc(/C=C(\C#N)C(=O)N[C@@H](C)c2ccccc2)cc1)c1ccccc1 | < 5.30 |  |
| COc1ccc([C@H](C)NC(=O)/C(C#N)=C/c2cccc(/C=C(\C#N)C(=O)N[C@@H](C)c3ccc(OC)cc3)c2)cc1 | 6.00 |  |
| N#C/C(=C/c1csc2ccccc12)C(=O)NCc1cccc(CNC(=O)/C(C#N)=C\c2csc3ccccc23)c1 | < 5.30 |  |
| C[C@H](NC(=O)/C(C#N)=C/c1cccc(/C=C(\C#N)C(=O)N[C@@H](C)c2ccccc2)c1)c1ccccc1 | 6.40 | pIC50 [2]: 6.10; inhibition at 10 µM [3]: 100%; pIC50 [4]: 6.22; pIC50 [5]: 6.40 |
| N#C/C(=C\c1ccc(/C=C(\C#N)C(=O)N[C@@H](CO)c2ccccc2)cc1)C(=O)N[C@@H](CO)c1ccccc1 | 5.70 |  |
| CCC[C@H](NC(=O)/C(C#N)=C/c1cccc(Br)n1)c1ccccc1 | 5.92 | pIC50 [2]: 5.77; pIC50 [6]: 5.23; inhibition at 10 µM [3]: 97%; inhibition [7]: Active; pIC50 [4]: 5.62; pIC50 [5]: 6.10 |
| C[C@H](NC(=O)/C(C#N)=C/c1ccc(C(F)(F)F)cc1)c1ccccc1 |  | inhibition at 10 µM [3]: 63% |
| COc1ccc(/C=C(/C#N)C(=O)NCc2cccc(CNC(=O)/C(C#N)=C\c3ccc(OC)c(OC)c3)c2)cc1OC | 5.70 |  |
| CCCCOc1ccc(/C=C(\C#N)C(=O)N[C@@H](C)c2ccccc2)cc1 |  | inhibition at 10 µM [3]: 31% |
| CCC[C@H](NC(=O)/C(C#N)=C/c1cccc(/C=C(\C#N)C(=O)N[C@@H](CCC)c2ccccc2)c1)c1ccccc1 | 6.22 |  |
| N#C/C(=C/c1ccc([N+](=O)[O-])c(O)c1)C(=O)NCc1cccc(CNC(=O)/C(C#N)=C\c2ccc([N+](=O)[O-])c(O)c2)c1 | 6.15 |  |
| N#C/C(=C\c1cccc(/C=C(\C#N)C(=O)N[C@@H](Cc2ccccc2)c2ccccc2)c1)C(=O)N[C@@H](Cc1ccccc1)c1ccccc1 | 6.21 |  |
| N#C/C(=C/c1cnc[nH]1)C(=O)NCc1cccc(CNC(=O)/C(C#N)=C\c2cnc[nH]2)c1 | < 5.30 |  |
| COc1ccc(C(CC2CC2)NC(=O)/C(C#N)=C/c2cccc(/C=C(\C#N)C(=O)NC(CC3CC3)c3ccc(OC)cc3)c2)cc1 (racemic) | 5.92 |  |
| N#C/C(=C/c1c[nH]c2ccccc12)C(=O)NCc1cccc(CNC(=O)/C(C#N)=C\c2c[nH]c3ccccc23)c1 | < 5.30 |  |
| C[C@H](NC(=O)/C(C#N)=C/c1cccs1)c1ccccc1 |  | inhibition at 10 µM [3]: 14% |

| SMILES | pIC50 [1] | other results |
| --- | --- | --- |
| N#C/C(=C/c1ccc(N2CCCCC2)cc1)C(=O)NCc1cccc(CNC(=O)/C(C#N)=C\c2ccc(N3CCCCC3)cc2)c1 | < 5.30 |  |
| N#C/C(=C/c1cc(Cl)c(Cl)cn1)C(=O)NCc1cccc(CNC(=O)/C(C#N)=C\c2cc(Cl)c(Cl)cn2)c1 | 5.90 |  |
| C[C@H](NC(=O)/C(C#N)=C/c1cc(/C=C(\C#N)C(=O)N[C@@H](C)c2ccccc2)cc(/C=C(\C#N)C(=O)N[C@@H](C)c2ccccc2)c1)c1ccccc1 | 6.15 |  |
| COC(=O)c1ccc(/C=C(\C#N)C(=O)N[C@@H](C)c2ccccc2)cc1 |  | inhibition at 10 µM [3]: 67% |
| N#C/C(=C\C=C\c1ccc(O)c(O)c1)C(=O)NCc1cccc(CNC(=O)/C(C#N)=C/C=C/c2ccc(O)c(O)c2)c1 | < 5.30 |  |
| N#C/C(=C\c1ccccc1)C(=O)N1CCC(C(c2ccccc2)c2ccccc2)CC1 |  | inhibition at 10 µM [3]: 14% |
| N#C/C(=C/c1cc(-c2ccccc2)cs1)C(=O)NCc1cccc(CNC(=O)/C(C#N)=C\c2cc(-c3ccccc3)cs2)c1 | < 5.30 |  |
| C[C@H](NC(=O)/C(C#N)=C/c1ccc(/C=C(\C#N)C(=O)N[C@@H](C)c2ccccc2Cl)cc1)c1ccccc1Cl | < 5.30 |  |
| C[C@H](NC(=O)/C(C#N)=C/c1cccnc1)c1ccccc1 |  | inhibition at 10 µM [3]: 44% |
| Cc1ccc(Cl)c(C=C(C#N)C(=O)NCc2cccc(CNC(=O)C(C#N)=Cc3c(Cl)ccc(C)c3F)c2)c1F | 6.22 |  |
| C[C@H](NC(=O)/C(C#N)=C/c1ccc(-c2ccccc2)cc1)c1ccccc1 |  | inhibition at 10 µM [3]: 49% |
| N#C/C(=C/c1ccc(O)c(Br)c1)C(=O)NCc1cccc(CNC(=O)/C(C#N)=C\c2ccc(O)c(Br)c2)c1 | < 5.00 |  |
| COc1cccc(/C=C(/C#N)C(=O)NCc2cccc(CNC(=O)/C(C#N)=C\c3cccc(OC)n3)c2)n1 | < 5.30 |  |
| C[C@H](NC(=O)/C(C#N)=C/c1cccc(/C=C(\C#N)C(=O)N[C@@H](C)c2ccccc2)n1)c1ccccc1 | 5.89 |  |
| N#C/C(=C/c1cccc(Br)n1)C(=O)NCc1cccc(CNC(=O)/C(C#N)=C\c2cccc(Br)n2)c1 | 6.62 | inhibition [8]: inactive; pIC50 [2]: 6.22; pIC50 [4]: 6.40; inhibition [9]: inactive; inhibition [10]: inactive; pIC50 [5]: 6.70 |
| CC(C)c1ccc(/C=C(\C#N)C(=O)NCc2ccc(Cl)cc2)cc1 |  | inhibition at 10 µM [3]: 21% |
| CCCCCCOc1ccc(/C=C(/C#N)C(=O)NCc2cccc(CNC(=O)/C(C#N)=C\c3ccc(OCCCCCC)cc3)c2)cc1 | 5.30 |  |
| N#C/C(=C\c1cccc(/C=C(\C#N)C(=O)N[C@@H](CO)c2ccccc2)n1)C(=O)N[C@@H](CO)c1ccccc1 | < 5.70 |  |
| N#C/C(=C/c1ccc(-c2cccs2)s1)C(=O)NCc1cccc(CNC(=O)/C(C#N)=C\c2ccc(-c3cccs3)s2)c1 | < 5.30 |  |
